Measured values published in ChEMBL document CHEMBL1156247, “Synthesis and anti-HIV-1 integrase activity of modified dinucleotides” (Eur J Med Chem, 2009).
Active and inactive are the calls of the source. The calls are words filed in the database; no cut-off is given here.

Target: Human immunodeficiency virus type 1 integrase (Human immunodeficiency virus 1, UniProt Q7ZJM1)
Experiment: Inhibition of recombinant HIV1 integrase 3^-end processing and strand transfer activity after 1 hr
How it was run: (§1)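 Recombinant HIV-1 integrase (100 nM) with 12.5 nM 21-mer double-stranded DNA substrate in 10 mM HEPES pH 7.2, 1 mM DTT, 7.5 mM MgCl₂, 1 hr at 37 °C. Compound was titrated from 300 nM upward; an EDTA (10 mM) lane and a no-drug lane were included. 3′-processed and strand-transfer products were resolved on denaturing 18% acrylamide/urea gels.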

Chain of Human immunodeficiency virus type 1 integrase (Q7ZJM1 whole entry): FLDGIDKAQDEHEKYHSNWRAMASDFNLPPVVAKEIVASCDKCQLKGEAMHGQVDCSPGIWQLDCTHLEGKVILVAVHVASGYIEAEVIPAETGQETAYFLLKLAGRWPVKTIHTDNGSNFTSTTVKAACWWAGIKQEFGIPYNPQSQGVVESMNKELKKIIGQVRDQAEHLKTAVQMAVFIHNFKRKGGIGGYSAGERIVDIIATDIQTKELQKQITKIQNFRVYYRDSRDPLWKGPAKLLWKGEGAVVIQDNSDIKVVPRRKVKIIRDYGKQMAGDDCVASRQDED

SMILES	IC50 [µM]
NCCCCCCNP(=O)(O)O[C@H]1C[C@H](n2cnc3c(N)ncnc32)O[C@@H]1COP(=O)(O)O[C@H]1C[C@H](n2ccc(N)nc2=O)O[C@@H]1COP(=O)(O)O	> 100
NCCCNc1ccn([C@H]2C[C@H](OP(=O)(O)OC[C@H]3O[C@@H](n4cnc5c(N)ncnc54)C[C@@H]3O)[C@@H](CO)O2)c(=O)n1	> 1000
NCCN(CCN)CCCSP(=O)(O)OC[C@H]1O[C@@H](n2ccc(N)nc2=O)C[C@@H]1OP(=O)(O)OC[C@H]1O[C@@H](n2cnc3c(N)ncnc32)C[C@@H]1OP(=O)(O)O	786
Nc1ccn([C@H]2C[C@H](OP(=O)(O)OC[C@H]3O[C@@H](n4cnc5c(N)ncnc54)C[C@@H]3OP(=O)(O)O)[C@@H](COP(=O)(O)OCCCCCCNC(=O)c3ccc4c(c3)C(=O)c3cc(C(=O)NCCCCCCO)ccc3C4=O)O2)c(=O)n1 (stereo in doubt; 28)	21
Nc1ccn([C@H]2C[C@H](OP(=O)(O)OC[C@H]3O[C@@H](n4cnc5c(N)ncnc54)C[C@@H]3OP(=O)(O)O)[C@@H](COP(=O)(O)OCCCCCCNC(=O)c3ccc4c(c3)C(=O)c3cc(C(=O)NCCCCCCO)ccc3C4=O)O2)c(=O)n1 (stereo in doubt; 29) [listing 1 of 2 here]	65.5
NCCCCNP(=O)(OC[C@H]1O[C@@H](n2cnc3c(N)ncnc32)C[C@@H]1O)O[C@H]1C[C@H](n2ccc(N)nc2=O)O[C@@H]1CO (stereo not given in full)	≥ 340
NCCCCNP(=O)(OC[C@H]1O[C@@H](n2ccc(N)nc2=O)C[C@@H]1O)OC[C@H]1O[C@@H](n2cnc3c(N)ncnc32)C[C@@H]1O (stereo not given in full)	102
Nc1ccn([C@H]2C[C@H](OP(=O)(O)O[C@H]3C[C@H](n4cnc5c(N)ncnc54)O[C@@H]3CO)[C@@H](CO)O2)c(=O)n1	≥ 340
COc1ccc2nc3cc(Cl)ccc3c(NCCCCSP(=O)(O)O[C@H]3C[C@H](n4cnc5c(N)ncnc54)O[C@@H]3COP(=O)(O)O[C@H]3C[C@H](n4ccc(N)nc4=O)O[C@@H]3COP(=O)(O)O)c2c1	> 100
Nc1ccn([C@H]2C[C@H](OP(=O)(O)OC[C@H]3O[C@@H](n4cnc5c(N)ncnc54)C[C@@H]3O)[C@@H](CO)O2)c(=O)n1	340
N=C(N)NCCCCCCNc1ccn([C@H]2C[C@H](OP(=O)(O)OC[C@H]3O[C@@H](n4cnc5c(N)ncnc54)C[C@@H]3O)[C@@H](CO)O2)c(=O)n1	> 340
NCCCCCNc1ccn([C@H]2C[C@H](OP(=O)(O)OC[C@H]3O[C@@H](n4cnc5c(N)ncnc54)C[C@@H]3O)[C@@H](CO)O2)c(=O)n1	> 340
Nc1ccn([C@H]2C[C@H](OP(=O)(O)OC[C@H]3O[C@@H](n4cnc5c(N)ncnc54)C[C@@H]3OP(=O)(O)O)[C@@H](COP(=O)(O)O[C@H]3C[C@H](OCCCc4ccc5c6cccc7cccc(c8cccc4c85)c76)O[C@@H]3CO)O2)c(=O)n1	30
COc1ccc2nc3cc(Cl)ccc3c(NCCCCCCSP(=O)(O)O[C@H]3C[C@H](n4cnc5c(N)ncnc54)O[C@@H]3COP(=O)(O)O[C@H]3C[C@H](n4ccc(N)nc4=O)O[C@@H]3COP(=O)(O)O)c2c1	> 100
N=C(N)NCCCCNP(=O)(O[C@H]1C[C@H](n2ccc(N)nc2=O)O[C@@H]1CO)O[C@H]1C[C@H](n2cnc3c(N)ncnc32)O[C@@H]1CO (stereo not given in full)	100
COc1ccc2nc3cc(Cl)ccc3c(NCCCCCCOP(=O)(O)OC[C@H]3O[C@@H](n4ccc(N)nc4=O)C[C@@H]3OP(=O)(O)OC[C@H]3O[C@@H](n4cnc5c(N)ncnc54)C[C@@H]3OP(=O)(O)O)c2c1	13.2
Nc1ccn([C@H]2C[C@H](OP(=O)(O)OC[C@H]3O[C@@H](n4cnc5c(N)ncnc54)C[C@@H]3OP(=O)(O)NCCCO)[C@@H](COP(=O)(O)O)O2)c(=O)n1	> 100
Nc1ccn([C@H]2C[C@H](O)[C@@H](COP(=O)(O)OC[C@H]3O[C@@H](n4cnc5c(N)ncnc54)C[C@@H]3O)O2)c(=O)n1	≥ 340
Nc1ccn([C@H]2C[C@H](OP(=O)(O)OC[C@H]3O[C@@H](n4cnc5c(N)ncnc54)C[C@@H]3OP(=O)(O)O)[C@@H](COP(=O)(O)SCCCCCC(=O)Nc3ccc(N)c4c3C(=O)c3ccccc3C4=O)O2)c(=O)n1	13.4

SMILES	IC50 [µM]
Nc1ccn([C@H]2C[C@H](OP(=O)(S)O[C@H]3C[C@H](n4cnc5c(N)ncnc54)O[C@@H]3CO)[C@@H](CO)O2)c(=O)n1 (stereo not given in full)	110
Nc1ccn([C@@H]2C[C@@H](OP(=O)(O)OC[C@@H]3O[C@H](n4cnc5c(N)ncnc54)C[C@H]3O)[C@H](CO)O2)c(=O)n1 (single isomer, unassigned)	≥ 340
NCCNc1ccn([C@H]2C[C@H](OP(=O)(O)OC[C@H]3O[C@@H](n4cnc5c(N)ncnc54)C[C@@H]3O)[C@@H](CO)O2)c(=O)n1	> 1000
Nc1ccn([C@H]2C[C@H](OP(=O)(O)OC[C@H]3O[C@@H](n4cnc5c(N)ncnc54)C[C@@H]3OP(=O)(O)NCCCCCCCCCCCCO)[C@@H](COP(=O)(O)O)O2)c(=O)n1	> 100
COc1ccc2nc3cc(Cl)ccc3c(NCCC[N+](C)(C)CCCSP(=O)(O)O[C@H]3C[C@H](n4cnc5c(N)ncnc54)O[C@@H]3COP(=O)([O-])O[C@H]3C[C@H](n4ccc(N)nc4=O)O[C@@H]3COP(=O)(O)O)c2c1	> 100
N=C(N)NCCCCNc1ccn([C@H]2C[C@H](OP(=O)(O)OC[C@H]3O[C@@H](n4cnc5c(N)ncnc54)C[C@@H]3O)[C@@H](CO)O2)c(=O)n1	> 340
Nc1ccn([C@H]2C[C@H](OP(=O)(O)OC[C@H]3O[C@@H](n4cnc5c(N)ncnc54)C[C@@H]3OP(=O)(O)O)[C@@H](COP(=O)(O)OCCCCCCNCc3ccc4c5cccc6cccc(c7cccc3c74)c65)O2)c(=O)n1	1.8
NCCCCCCNc1ccn([C@H]2C[C@H](OP(=O)(O)OC[C@H]3O[C@@H](n4cnc5c(N)ncnc54)C[C@@H]3O)[C@@H](CO)O2)c(=O)n1	> 340
Nc1ccn([C@@H]2C[C@@H](O)[C@H](COP(=O)(O)O[C@@H]3C[C@@H](n4cnc5c(N)ncnc54)O[C@H]3CO)O2)c(=O)n1	≥ 340
Nc1ccn([C@H]2C[C@H](OP(=O)(S)OC[C@H]3O[C@@H](n4cnc5c(N)ncnc54)C[C@@H]3O)[C@@H](CO)O2)c(=O)n1 (stereo not given in full)	≥ 340
NCCCCNc1ccn([C@H]2C[C@H](OP(=O)(O)OC[C@H]3O[C@@H](n4cnc5c(N)ncnc54)C[C@@H]3O)[C@@H](CO)O2)c(=O)n1	> 1000
Nc1ccn([C@H]2C[C@H](OP(=O)(O)OC[C@H]3O[C@@H](n4cnc5c(N)ncnc54)C[C@@H]3OP(=O)(O)O)[C@@H](COP(=O)(O)SCCCCCC(=O)Nc3cccc4c3C(=O)c3ccccc3C4=O)O2)c(=O)n1	13.9
COc1ccc2nc3cc(Cl)ccc3c(NCCC[N+](C)(C)CCCSP(=O)(O)OC[C@H]3O[C@@H](n4ccc(N)nc4=O)C[C@@H]3OP(=O)([O-])OC[C@H]3O[C@@H](n4cnc5c(N)ncnc54)C[C@@H]3OP(=O)(O)O)c2c1	> 100
N=C(N)NCCCCNP(=O)(OC[C@H]1O[C@@H](n2cnc3c(N)ncnc32)C[C@@H]1O)O[C@H]1C[C@H](n2ccc(N)nc2=O)O[C@@H]1CO (stereo not given in full)	≥ 340
NCCCCNP(=O)(O[C@H]1C[C@H](n2ccc(N)nc2=O)O[C@@H]1CO)O[C@H]1C[C@H](n2cnc3c(N)ncnc32)O[C@@H]1CO (stereo not given in full)	100
Nc1ccn([C@H]2C[C@H](O)[C@@H](COP(=O)(S)OC[C@H]3O[C@@H](n4cnc5c(N)ncnc54)C[C@@H]3O)O2)c(=O)n1 (stereo not given in full)	≥ 340
N=C(N)NCCCCNP(=O)(OC[C@H]1O[C@@H](n2ccc(N)nc2=O)C[C@@H]1O)OC[C@H]1O[C@@H](n2cnc3c(N)ncnc32)C[C@@H]1O (stereo not given in full)	100
N=C(N)NCCCCCNc1ccn([C@H]2C[C@H](OP(=O)(O)OC[C@H]3O[C@@H](n4cnc5c(N)ncnc54)C[C@@H]3O)[C@@H](CO)O2)c(=O)n1	> 340

Target: Human immunodeficiency virus type 1 integrase (Human immunodeficiency virus 1) (UniProt Q7ZJM1)
Sequence (Q7ZJM1 as listed by the source): as the sequence (Q7ZJM1 whole entry) above
Experiment: Inhibition of recombinant HIV1 integrase 3^-end processing and strand transfer activity at 300 uM to 300 nM after 1 hr by PAGE analysis
How it was run: as §1

SMILES	Activity
COc1ccc2nc3cc(Cl)ccc3c(NCCCCCCOP(=O)(O)OC[C@H]3O[C@@H](n4ccc(N)nc4=O)C[C@@H]3OP(=O)(O)OC[C@H]3O[C@@H](n4cnc5c(N)ncnc54)C[C@@H]3OP(=O)(O)O)c2c1	Active
Nc1ccn([C@H]2C[C@H](OP(=O)(O)OC[C@H]3O[C@@H](n4cnc5c(N)ncnc54)C[C@@H]3OP(=O)(O)O)[C@@H](COP(=O)(O)OCCCCCCNCc3ccc4c5cccc6cccc(c7cccc3c74)c65)O2)c(=O)n1	Active
Nc1ccn([C@H]2C[C@H](OP(=O)(O)OC[C@H]3O[C@@H](n4cnc5c(N)ncnc54)C[C@@H]3OP(=O)(O)O)[C@@H](COP(=O)(O)OCCCCCCNC(=O)c3ccc4c(c3)C(=O)c3cc(C(=O)NCCCCCCO)ccc3C4=O)O2)c(=O)n1 (stereo in doubt; 29) [listing 2 of 2 here]	Active

Target: Human immunodeficiency virus type 1 integrase (Human immunodeficiency virus 1) (UniProt Q7ZJM1)
Experiment: Ratio of D-d-5^ CpA3^ IC50 to compound IC50 for recombinant HIV1 integrase 3^-end processing and strand transfer activity

SMILES	Ratio IC50
NCCCCNP(=O)(OC[C@H]1O[C@@H](n2ccc(N)nc2=O)C[C@@H]1O)OC[C@H]1O[C@@H](n2cnc3c(N)ncnc32)C[C@@H]1O (stereo not given in full)	3
N=C(N)NCCCCNP(=O)(O[C@H]1C[C@H](n2ccc(N)nc2=O)O[C@@H]1CO)O[C@H]1C[C@H](n2cnc3c(N)ncnc32)O[C@@H]1CO (stereo not given in full)	3
Nc1ccn([C@H]2C[C@H](OP(=O)(S)O[C@H]3C[C@H](n4cnc5c(N)ncnc54)O[C@@H]3CO)[C@@H](CO)O2)c(=O)n1 (stereo not given in full)	3
NCCCCNP(=O)(O[C@H]1C[C@H](n2ccc(N)nc2=O)O[C@@H]1CO)O[C@H]1C[C@H](n2cnc3c(N)ncnc32)O[C@@H]1CO (stereo not given in full)	3
N=C(N)NCCCCNP(=O)(OC[C@H]1O[C@@H](n2ccc(N)nc2=O)C[C@@H]1O)OC[C@H]1O[C@@H](n2cnc3c(N)ncnc32)C[C@@H]1O (stereo not given in full)	3
